Measured values as given in ChEMBL document CHEMBL1141044, “Synthesis and antipicornavirus activity of (R)- and (S)-1-[5-(4'-chlorobiphenyl-4-yloxy)-3-methylpentyl]-3-pyridin-4-yl-imidazolidin-2-one” (Bioorg Med Chem Lett, 2005).

Legend:
Enterovirus A71 [1] = experiment: Inhibitory activity against Human enterovirus 71 strain 4643 using plaque reduction assay; type: functional, organism-based; conditions: Enterovirus A
Method in brief: (§1)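 EV71 strain 4643 titrated by plaque reduction in human rhabdomyosarcoma (RD) cells. Values are means of triplicate wells, and each experiment was run at least twice.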

[2] = Cytotoxicity against Human rhabdomyosarcoma cells using plaque reduction assay; type: functional
Method in brief: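 Cytotoxicity was measured in human rhabdomyosarcoma (RD) cells. Values are means of triplicate wells from experiments done at least twice.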

Enterovirus A71 [3] = experiment: Inhibitory activity against human enterovirus 71 strain 4643 using plaque reduction assay; type: functional, organism-based; conditions: Enterovirus A; method in brief: as §1
Enterovirus A71 [4] = experiment: Inhibitory activity against Human Enterovirus 71 (1743) B using plaque reduction assay; type: functional, organism-based; conditions: Enterovirus A
Method in brief: (§2)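 Panel screen by plaque reduction against representative human enteroviruses and rhinoviruses. Each value is a mean of triplicate wells, with all experiments performed at least twice.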

Enterovirus A71 [5] = experiment: Inhibitory activity against Human Enterovirus 71 (2086) C using plaque reduction assay; type: functional, organism-based; conditions: Enterovirus A; method in brief: as §2
Enterovirus A71 [6] = experiment: Inhibitory activity against Human Enterovirus 71 (2231) C using plaque reduction assay; type: functional, organism-based; conditions: Enterovirus A; method in brief: as §2
Enterovirus A71 [7] = experiment: Inhibitory activity against Human Enterovirus 71 (4643) C using plaque reduction assay; type: functional, organism-based; conditions: Enterovirus A; method in brief: as §2
Enterovirus A71 [8] = experiment: Inhibitory activity against Human Enterovirus 71 (BrCr) A using plaque reduction assay; type: functional, organism-based; method in brief: as §2
rhinovirus A2 = experiment: Inhibitory activity against Human rhinovirus 2 using plaque reduction assay; type: functional, organism-based, Human rhinovirus sp.; conditions: Rhinovirus A; method in brief: as §2
rhinovirus B14 = experiment: Inhibitory activity against Human rhinovirus 14 using plaque reduction assay; type: functional, organism-based, Human rhinovirus sp.; conditions: Rhinovirus B; method in brief: as §2
Echovirus = experiment: Inhibitory activity against Echovirus 29 using plaque reduction assay; type: functional, organism-based; method in brief: as §2
Coxsackievirus [9] = experiment: Inhibitory activity against Coxsackievirus A9 using plaque reduction assay; type: functional, organism-based; method in brief: as §2
Coxsackievirus [10] = experiment: Inhibitory activity against Coxsackievirus B1 using plaque reduction assay; type: functional, organism-based; method in brief: as §2
Coxsackievirus [11] = experiment: Inhibitory activity against Coxsackievirus B2 using plaque reduction assay; type: functional, organism-based; method in brief: as §2
Coxsackievirus [12] = experiment: Inhibitory activity against Coxsackievirus B3 using plaque reduction assay; type: functional, organism-based; method in brief: as §2
Coxsackievirus [13] = experiment: Inhibitory activity against Coxsackievirus B4 using plaque reduction assay; type: functional, organism-based; method in brief: as §2
Coxsackievirus [14] = experiment: Inhibitory activity against Coxsackievirus B5 using plaque reduction assay; type: functional, organism-based; method in brief: as §2
Coxsackievirus [15] = experiment: Inhibitory activity against Coxsackievirus B6 using plaque reduction assay; type: functional, organism-based; method in brief: as §2
Coxsackievirus [16] = experiment: Inhibitory activity against Coxsackievirus A16 using plaque reduction assay; type: functional, organism-based; method in brief: as §2
Coxsackievirus [17] = experiment: Inhibitory activity against Coxsackievirus A24 using plaque reduction assay; type: functional, organism-based; method in brief: as §2
Enterovirus D68 = experiment: Inhibitory activity against Human Enterovirus 68 using plaque reduction assay; conditions: Enterovirus D
Enterovirus = experiment: Inhibitory activity against Enterovirus 68 using plaque reduction assay; type: functional, organism-based; method in brief: as §2
Coxsackievirus [18] = experiment: Inhibitory activity against Coxsackievirus A10 using plaque reduction assay; type: functional, organism-based; method in brief: as §2
Enterovirus A71 [19] = experiment: Inhibitory activity against human Enterovirus 71 (1743) B using plaque reduction assay; type: functional, organism-based; conditions: Enterovirus A; method in brief: as §2
Enterovirus A71 [20] = experiment: Inhibitory activity against human Enterovirus 71 (2086) C using plaque reduction assay; type: functional, organism-based; conditions: Enterovirus A; method in brief: as §2
Enterovirus A71 [21] = experiment: Inhibitory activity against human Enterovirus 71 (2231) C using plaque reduction assay; type: functional, organism-based; conditions: Enterovirus A; method in brief: as §2
Enterovirus A71 [22] = experiment: Inhibitory activity against human Enterovirus 71 (4643) C using plaque reduction assay; type: functional, organism-based; conditions: Enterovirus A; method in brief: as §2
Enterovirus A71 [23] = experiment: Inhibitory activity against human Enterovirus 71 (BrCr) A using plaque reduction assay; type: functional, organism-based; method in brief: as §2

SMILES | IC50 (Enterovirus A71 [1]) | CC50 [2] | IC50 (Enterovirus A71 [4]) | IC50 (Enterovirus A71 [5]) | IC50 (Enterovirus A71 [6]) | IC50 (Enterovirus A71 [7]) | IC50 (Enterovirus A71 [8]) | IC50 (rhinovirus A2) | IC50 (rhinovirus B14) | IC50 (Echovirus) | IC50 (Coxsackievirus [9]) | IC50 (Coxsackievirus [10]) | IC50 (Coxsackievirus [11]) | IC50 (Coxsackievirus [12]) | IC50 (Coxsackievirus [13]) | IC50 (Coxsackievirus [14]) | IC50 (Coxsackievirus [15]) | IC50 (Coxsackievirus [16]) | IC50 (Coxsackievirus [17]) | IC50 (Enterovirus) | further results
CC(C)(CCOc1ccc(-c2ccc(Cl)cc2)cc1)CCN1CCN(c2ccncc2)C1=O | 0.04 µM | > 25 µM | – | – | – | – | – | – | – | – | – | – | – | – | – | – | – | – | – | – | –
C[C@H](CCOc1ccc(-c2ccc(Cl)cc2)cc1)CCN1CCN(c2ccncc2)C1=O | 0.003 µM | > 25 µM | 0.026 µM | 0.008 µM | 0.024 µM | 0.003 µM | 0.033 µM | > 25 µM | > 25 µM | 1.3 µM | 0.019 µM | > 25 µM | > 25 µM | > 25 µM | 1.25 µM | 4.85 µM | > 25 µM | 6.92 µM | > 25 µM | – | IC50 (Enterovirus A71 [3]): 0.003 µM; IC50 (Enterovirus D68): > 25 µM
C[C@@H](CCOc1ccc(-c2ccc(Cl)cc2)cc1)CCN1CCN(c2ccncc2)C1=O | 0.033 µM | > 25 µM | 0.17 µM | 0.049 µM | 0.16 µM | 0.033 µM | 0.32 µM | > 25 µM | > 25 µM | 1.47 µM | 0.15 µM | > 25 µM | > 25 µM | > 25 µM | 2.05 µM | 2.08 µM | > 25 µM | > 25 µM | > 25 µM | > 25 µM | IC50 (Coxsackievirus [18]): > 25 µM
O=C1N(CCCCCOc2ccc(-c3ccc(Cl)cc3)cc2)CCN1c1ccncc1 | 0.054 µM | > 25 µM | – | – | – | – | – | > 25 µM | > 25 µM | 0.39 µM | – | > 25 µM | > 25 µM | > 25 µM | 1.3 µM | – | > 25 µM | > 25 µM | – | > 25 µM | IC50 (Enterovirus A71 [19]): 0.092 µM; IC50 (Enterovirus A71 [20]): 0.043 µM; IC50 (Enterovirus A71 [21]): 0.092 µM; IC50 (Enterovirus A71 [22]): 0.054 µM; IC50 (Enterovirus A71 [23]): 0.13 µM; IC50 (Coxsackievirus [18]): > 25 µM
